Experimental data as given in ChEMBL document CHEMBL1143739, “SAR study of bicyclo[4.1.0]heptanes as melanin-concentrating hormone receptor R1 antagonists: taming hERG” (Bioorg Med Chem, 2007).

Experiments:
[1] = target: Melanin-concentrating hormone receptor 1 (Homo sapiens, UniProt Q99705); assay: Displacement of [125I]MCH from MCHR1 expressed in CHO cells; format: cell-based
Summary of the method: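 Human MCH R1, CHO cell membranes (0.1 mg/mL) on SPA beads (1 mg/mL). Buffer: 25 mM HEPES, 10 mM MgCl2, 5 mM MnCl2, 0.1% BSA, pH 7.4. Incubation 2–4 h at room temperature, scintillation count. Ki by non-linear regression; mean ± range of two determinations, each in quadruplicate.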

hERG (KCNH2) [2] = target: T1, hERG (KCNH2) (Homo sapiens, UniProt Q12809); assay: Inhibition of hERG expressed in CHO cells at […] by rubidium efflux assay; format: toxicity, cell-based; details: CHO cells that express hERG
T1 sequence (Q12809 whole entry): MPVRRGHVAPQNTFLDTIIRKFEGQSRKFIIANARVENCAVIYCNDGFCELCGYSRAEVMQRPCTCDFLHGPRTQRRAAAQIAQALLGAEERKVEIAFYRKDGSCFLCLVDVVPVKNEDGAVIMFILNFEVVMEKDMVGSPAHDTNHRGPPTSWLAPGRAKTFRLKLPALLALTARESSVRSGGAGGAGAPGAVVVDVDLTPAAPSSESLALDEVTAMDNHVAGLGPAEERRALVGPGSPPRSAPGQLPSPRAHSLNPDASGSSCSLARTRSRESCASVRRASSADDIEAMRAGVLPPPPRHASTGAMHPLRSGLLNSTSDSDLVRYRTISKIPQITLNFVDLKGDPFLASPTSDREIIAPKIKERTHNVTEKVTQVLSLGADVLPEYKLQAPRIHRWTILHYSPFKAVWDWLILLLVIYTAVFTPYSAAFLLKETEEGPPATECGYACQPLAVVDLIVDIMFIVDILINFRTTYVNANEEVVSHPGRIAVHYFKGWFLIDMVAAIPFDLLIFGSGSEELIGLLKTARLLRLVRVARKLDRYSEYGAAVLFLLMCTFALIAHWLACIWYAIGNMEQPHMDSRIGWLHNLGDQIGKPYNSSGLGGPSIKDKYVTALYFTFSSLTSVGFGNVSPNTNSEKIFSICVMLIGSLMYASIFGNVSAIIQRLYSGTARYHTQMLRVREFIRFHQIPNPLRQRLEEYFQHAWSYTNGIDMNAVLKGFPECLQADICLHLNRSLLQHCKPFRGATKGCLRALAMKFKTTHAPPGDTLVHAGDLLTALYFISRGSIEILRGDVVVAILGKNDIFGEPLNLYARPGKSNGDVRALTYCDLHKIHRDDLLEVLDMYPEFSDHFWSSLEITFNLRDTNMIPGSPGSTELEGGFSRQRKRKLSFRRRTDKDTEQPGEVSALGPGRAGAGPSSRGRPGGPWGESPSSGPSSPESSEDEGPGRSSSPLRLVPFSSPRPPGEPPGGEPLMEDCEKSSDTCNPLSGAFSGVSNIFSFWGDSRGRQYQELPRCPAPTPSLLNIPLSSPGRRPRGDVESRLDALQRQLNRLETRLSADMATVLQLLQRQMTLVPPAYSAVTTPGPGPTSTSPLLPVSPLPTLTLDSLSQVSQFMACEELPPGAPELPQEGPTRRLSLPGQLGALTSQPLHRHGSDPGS

hERG (KCNH2) [3] = target: T1, hERG (KCNH2); assay: Inhibition of hERG expressed in CHO cells at 5 ug/mL by rubidium efflux assay; format: toxicity, cell-based; details: CHO cells that express hERG
Summary of the method: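 hERG-CHO cells plated 24 h, then loaded 3 h in HEPES-buffered saline with 5.4 mM RbCl. Compound added and equilibrated 30 min at 37 °C. Cells washed three times in Rb-free saline (5.4 mM KCl), then depolarized 5 min with 45.4 mM KCl.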

Sequence of Melanin-concentrating hormone receptor 1 (Q99705 whole entry): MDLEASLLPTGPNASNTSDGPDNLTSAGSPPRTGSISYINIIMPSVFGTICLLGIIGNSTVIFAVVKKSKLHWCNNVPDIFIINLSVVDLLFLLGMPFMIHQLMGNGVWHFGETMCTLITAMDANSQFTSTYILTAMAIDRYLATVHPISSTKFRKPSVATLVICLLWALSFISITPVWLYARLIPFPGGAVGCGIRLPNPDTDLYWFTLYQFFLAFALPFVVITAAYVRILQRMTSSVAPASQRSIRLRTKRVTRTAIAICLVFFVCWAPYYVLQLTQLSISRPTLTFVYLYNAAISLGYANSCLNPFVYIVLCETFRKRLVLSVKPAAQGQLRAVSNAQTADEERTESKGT

Ki [1] | Structure (SMILES) | inhibition at […] (hERG (KCNH2) [2]) | inhibition at 5 ug/mL (hERG (KCNH2) [3])
34 nM | N#Cc1cccc([C@]23CC[C@@H](N(CCN4CC[C@@H](O)C4)C(=O)Nc4cccc(Br)c4)CC2C3)c1 (stereo partly drawn) |  | 
4.5 nM | CC(C)N(CCN(C(=O)Nc1cc(F)cc(F)c1)[C@@H]1CC[C@]2(c3cccc(C#N)c3)CC2C1)C(C)C (stereo partly drawn) |  | 
5.4 nM | CS(=O)(=O)N1CCC(CN(C(=O)Nc2ccc(F)c(F)c2)[C@@H]2CC[C@]3(c4cccc(C#N)c4)CC3C2)CC1 (stereo partly drawn) | 15% | 34%
23 nM | CC(=O)NC1CCN(CCN(C(=O)Nc2ccc(F)c(Cl)c2)[C@@H]2CC[C@]3(c4cccc(C#N)c4)CC3C2)C1 (stereo partly drawn) |  | 
29 nM | CCO/N=C/c1cccc([C@]23CC[C@@H](N(CCN(C(C)C)C(C)C)C(=O)Nc4ccc(F)c(Cl)c4)CC2C3)c1 (stereo partly drawn) |  | 
117 nM | O=C(Nc1ccc(F)c(Cl)c1)N(CCN1CCCC1)C1CC=C(c2ccco2)CC1 (stereo not drawn) |  | 
13 nM | CC(C)N(CCN(C(=O)Nc1ccc(F)c(Cl)c1)[C@@H]1CC[C@]2(c3cccc(CN(C)C)c3)CC2C1)C(C)C (stereo partly drawn) | -1% | 5%
539 nM | Cc1cc(C)cc(NC(=O)N(CCN2CC[C@@H](O)C2)[C@@H]2CC[C@]3(c4cccc(C#N)c4)CC3C2)c1 (stereo partly drawn) |  | 
 | N#Cc1cccc([C@]23CC[C@@H](N(CC4CCN(C5CCOCC5)CC4)C(=O)Nc4ccc(F)c(Cl)c4)CC2C3)c1 (stereo partly drawn) | 75% | 91%
46 nM | CCN(CC)Cc1cccc([C@]23CC[C@@H](N(CCN(C(C)C)C(C)C)C(=O)Nc4ccc(F)c(Cl)c4)CC2C3)c1 (stereo partly drawn) | 15% | 30%
27 nM | N#Cc1cccc([C@]23CC[C@@H](N(CCN4CC[C@@H](O)C4)C(=O)Nc4cccc(Cl)c4)CC2C3)c1 (stereo partly drawn) |  | 
26 nM | CS(=O)(=O)N1CCC(CN(C(=O)Nc2ccc(F)c(C(F)(F)F)c2)[C@@H]2CC[C@]3(c4cccc(C#N)c4)CC3C2)CC1 (stereo partly drawn) | -1% | -1%
92 nM | N#Cc1cccc(NC(=O)N(CCN2CC[C@@H](O)C2)[C@@H]2CC[C@]3(c4cccc(C#N)c4)CC3C2)c1 (stereo partly drawn) |  | 
60 nM | N#Cc1cccc([C@]23CC[C@@H](N(CCN4CC[C@@H](O)C4)C(=O)Nc4cccc([N+](=O)[O-])c4)CC2C3)c1 (stereo partly drawn) |  | 
295 nM | CS(=O)(=O)N1CCCCC1CN(C(=O)Nc1ccc(F)c(Cl)c1)[C@@H]1CC[C@]2(c3cccc(C#N)c3)CC2C1 (stereo partly drawn) | 31% | 3%
57 nM | N#Cc1ncc(C2=CCC(N(CCN3CCCC3)C(=O)Nc3ccc(F)c(Cl)c3)CC2)s1 (stereo not drawn) |  | 
15 nM | N#Cc1cccc([C@]23CC[C@@H](N(CCN4CCCC(CO)C4)C(=O)Nc4ccc(F)c(Cl)c4)CC2C3)c1 (stereo partly drawn) |  | 
181 nM | CNC(=O)N1CCC(CN(C(=O)Nc2ccc(F)c(C(F)(F)F)c2)[C@@H]2CC[C@]3(c4cccc(C#N)c4)CC3C2)CC1 (stereo partly drawn) | 14% | 18%
6 nM | CC(C)N(CCN(C(=O)Nc1cccc(Cl)c1)[C@@H]1CC[C@]2(c3cccc(C#N)c3)CC2C1)C(C)C (stereo partly drawn) |  | 
20 nM | N#Cc1cccc([C@]23CC[C@@H](N(CCN4CC[C@@H](O)C4)C(=O)Nc4ccc(F)c(F)c4)CC2C3)c1 (stereo partly drawn) |  | 
21 nM | CCS(=O)(=O)N1CCC(CN(C(=O)Nc2ccc(F)c(F)c2)[C@@H]2CC[C@]3(c4cccc(C#N)c4)CC3C2)CC1 (stereo partly drawn) | 25% | 59%

Ki [1] | Structure (SMILES) | inhibition at […] (hERG (KCNH2) [2]) | inhibition at 5 ug/mL (hERG (KCNH2) [3])
142 nM | CC(C)N(CCN(C(=O)Nc1ccc(F)c(Cl)c1)[C@@H]1CC[C@]2(c3cccc(C(N)=O)c3)CC2C1)C(C)C (stereo partly drawn) | 21% | 44%
373 nM | COc1cccc(NC(=O)N(CCN2CC[C@@H](O)C2)[C@@H]2CC[C@]3(c4cccc(C#N)c4)CC3C2)c1 (stereo partly drawn) |  | 
31 nM | CC(=O)NCc1cccc([C@]23CC[C@@H](N(CCN(C(C)C)C(C)C)C(=O)Nc4ccc(F)c(Cl)c4)CC2C3)c1 (stereo partly drawn) | 62% | 78%
1880 nM | N#Cc1cccc([C@]23CC[C@@H](N(CCN4CC[C@@H](O)C4)C(=O)Nc4ccccc4F)CC2C3)c1 (stereo partly drawn) |  | 
11 nM | CCN(CCO)CCN(C(=O)Nc1ccc(F)c(Cl)c1)[C@@H]1CC[C@]2(c3cccc(C#N)c3)CC2C1 (stereo partly drawn) |  | 
48 nM | Cc1ccc(NC(=O)N(CCN2CC[C@@H](O)C2)[C@@H]2CC[C@]3(c4cccc(C#N)c4)CC3C2)cc1F (stereo partly drawn) |  | 
16 nM | CC1CCCN1CCN(C(=O)Nc1ccc(F)c(Cl)c1)[C@@H]1CC[C@]2(c3cccc(C#N)c3)CC2C1 (stereo partly drawn) |  | 
2210 nM | N#Cc1cccc([C@]23CC[C@@H](N(CCN4CC[C@@H](O)C4)C(=O)NC4CCCCC4)CC2C3)c1 (stereo partly drawn) |  | 
51 nM | O=Cc1ccc(C2=CCC(N(CCN3CCCC3)C(=O)Nc3ccc(F)c(Cl)c3)CC2)o1 (stereo not drawn) |  | 47%
312 nM | CC(=O)N1CCC(CN(C(=O)Nc2ccc(F)c(Cl)c2)[C@@H]2CC[C@]3(c4cccc(C#N)c4)CC3C2)CC1 (stereo partly drawn) | 32% | 37%
1970 nM | O=C(Nc1ccc(F)c(Cl)c1)N(CCN1CCCC1)C1CC=C(c2ccc[nH]2)CC1 (stereo not drawn) |  | 
2.8 nM | CC(C)N(CCN(C(=O)Nc1ccc(F)c(F)c1)[C@@H]1CC[C@]2(c3cccc(C#N)c3)CC2C1)C(C)C (stereo partly drawn) |  | 
2.3 nM | CC(C)N(CCN(C(=O)Nc1ccc(F)c(Cl)c1)[C@@H]1CC[C@]2(c3cccc(CN)c3)CC2C1)C(C)C (stereo partly drawn) | 22% | 32%
48 nM | CC(C)N(CCN(C(=O)Nc1ccc(F)c(Cl)c1)[C@@H]1CC[C@]2(c3cccc(CO)c3)CC2C1)C(C)C (stereo partly drawn) | 43% | 67%
54 nM | N#Cc1cccc([C@]23CC[C@@H](N(CCN4CC[C@@H](O)C4)C(=O)Nc4ccc(F)cc4)CC2C3)c1 (stereo partly drawn) |  | 
648 nM | CN(C)Cc1ncc(C2=CCC(N(CCN3CCCC3)C(=O)Nc3ccc(F)c(Cl)c3)CC2)s1 (stereo not drawn) |  | 
211 nM | CS(=O)(=O)N1CCCC(CN(C(=O)Nc2ccc(F)c(Cl)c2)[C@@H]2CC[C@]3(c4cccc(C#N)c4)CC3C2)C1 (stereo partly drawn) | 3% | 9%
134 nM | N#Cc1cccc([C@]23CC[C@@H](N(CCN4CC[C@@H](O)C4)C(=O)Nc4ccc5c(c4)OCO5)CC2C3)c1 (stereo partly drawn) |  | 
2 nM | CC(C)N(CCN(C(=O)Nc1cc(Cl)nc(Cl)c1)[C@@H]1CC[C@]2(c3cccc(C#N)c3)CC2C1)C(C)C (stereo in doubt; 6j) |  | 
132 nM | N#Cc1cccc([C@]23CC[C@@H](N(CCN4CC[C@@H](O)C4)C(=O)Nc4ccccc4)CC2C3)c1 (stereo partly drawn) |  | 
21 nM | CC(C)N(CCN(C(=O)Nc1ccc(F)c(Cl)c1)[C@@H]1CC[C@]2(c3cccc(CN4CC[C@H](O)C4)c3)CC2C1)C(C)C (stereo partly drawn) | -4% | -1%

Ki [1] | Structure (SMILES) | inhibition at […] (hERG (KCNH2) [2]) | inhibition at 5 ug/mL (hERG (KCNH2) [3])
15 nM | N#Cc1cccc([C@]23CC[C@@H](N(CCN4CC[C@@H](O)C4)C(=O)Nc4cc(F)cc(F)c4)CC2C3)c1 (stereo partly drawn) |  | 
2.4 nM | CC(C)N(CCN(C(=O)Nc1cc(Cl)nc(Cl)c1)[C@@H]1CC[C@]2(c3cccc(C#N)c3)CC2C1)C(C)C (stereo in doubt; 13) |  | 59%
9.7 nM | CS(=O)(=O)N1CCC(CN(C(=O)Nc2cccc(F)c2)[C@@H]2CC[C@]3(c4cccc(C#N)c4)CC3C2)CC1 (stereo partly drawn) | 25% | 47%
10.4 nM | CC(C)N(CCN(C(=O)Nc1ccc(F)cc1)[C@@H]1CC[C@]2(c3cccc(C#N)c3)CC2C1)C(C)C (stereo partly drawn) |  | 
18 nM | CC(C)N(CCN(C(=O)Nc1ccc(F)c(Cl)c1)[C@@H]1CC[C@]2(c3cccc(CNS(C)(=O)=O)c3)CC2C1)C(C)C (stereo partly drawn) | 17% | 46%
15 nM | N#Cc1cccc([C@]23CC[C@@H](N(CCN4CCCCCC4)C(=O)Nc4ccc(F)c(Cl)c4)CC2C3)c1 (stereo partly drawn) |  | 
 | COC(=O)c1cccc([C@]23CC[C@@H](N(CCN(C(C)C)C(C)C)C(=O)Nc4ccc(F)c(F)c4)CC2C3)c1 (stereo partly drawn) | 57% | 85%
7.8 nM | CC(C)N(CCN(C(=O)Nc1ccc(F)c(F)c1)[C@@H]1CC[C@]2(c3cccc(Br)c3)CC2C1)C(C)C (stereo partly drawn) |  | 
20 nM | N#Cc1cccc([C@]23CC[C@@H](N(CCN4CC[C@@H](O)C4)C(=O)Nc4cccc(F)c4)CC2C3)c1 (stereo partly drawn) |  | 
15 nM | CC1CCCCN1CCN(C(=O)Nc1ccc(F)c(Cl)c1)[C@@H]1CC[C@]2(c3cccc(C#N)c3)CC2C1 (stereo partly drawn) |  | 
85 nM | Cc1ccc(C2=CCC(N(CCN3CCCC3)C(=O)Nc3ccc(F)c(Cl)c3)CC2)s1 (stereo not drawn) |  | 12%
316 nM | O=C(Nc1ccc(F)c(Cl)c1)N(CCN1CCCC1)C1CC=C(c2cc3ccccc3o2)CC1 (stereo not drawn) |  | 
559 nM | CS(=O)(=O)N1CCC[C@H]1CN(C(=O)Nc1ccc(F)c(Cl)c1)[C@@H]1CC[C@]2(c3cccc(C#N)c3)CC2C1 (stereo partly drawn) | 32% | 13%
5.7 nM | CC(C)N(CCN(C(=O)Nc1cccc(Br)c1)[C@@H]1CC[C@]2(c3cccc(C#N)c3)CC2C1)C(C)C (stereo partly drawn) |  | 
7.6 nM | CC(C)N(CCN(C(=O)Nc1cccc(C#N)c1)[C@@H]1CC[C@]2(c3cccc(C#N)c3)CC2C1)C(C)C (stereo partly drawn) |  | 
22 nM | N#Cc1cccc([C@]23CC[C@@H](N(CCN4CCC(O)CC4)C(=O)Nc4ccc(F)c(Cl)c4)CC2C3)c1 (stereo partly drawn) |  | 
53 nM | N#Cc1cccc([C@]23CC[C@@H](N(CCN4CCOCC4)C(=O)Nc4ccc(F)c(Cl)c4)CC2C3)c1 (stereo partly drawn) |  | 
2.7 nM | CC(C)N(CCN(C(=O)Nc1cccc([N+](=O)[O-])c1)[C@@H]1CC[C@]2(c3cccc(C#N)c3)CC2C1)C(C)C (stereo partly drawn) |  | 
92 nM | CC(C)N(CCN(C(=O)Nc1ccc(F)c(F)c1)[C@@H]1CC[C@]2(c3ccccc3)CC2C1)C(C)C (stereo partly drawn) |  | 
147 nM | O=C(Nc1ccc(F)c(Cl)c1)N(CCN1CCCC1)C1CC=C(c2cncnc2)CC1 (stereo not drawn) |  | 85%
2.1 nM | CC(C)N(CCN(C(=O)Nc1cccc(F)c1)[C@@H]1CC[C@]2(c3cccc(C#N)c3)CC2C1)C(C)C (stereo partly drawn) |  | 
